According to ChEMBL document CHEMBL3407460, “Synthesis of novel thiazole-based 8,9-dihydro-7H-pyrimido[4,5-b][1,4]diazepines as potential antitumor and antifungal agents” (2015):

What was measured:
Type in all cases: functional
[1] = Antitumor activity against human OVCAR5 cells after 48 hrs by Sulforhodamine B assay; settings: OVCAR-5, 48 h
In short: (§1)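 NCI 60-cell-line screen. Secondary five-dose test at 100, 10, 1.0, 0.1 and 0.01 µM with continuous drug exposure for 48 h. Cell growth was estimated by sulforhodamine B protein staining. […] LC50 was also reported.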

[2] = Antitumor activity against human BT549 cells after 48 hrs by Sulforhodamine B assay; settings: BT-549, 48 h; for CC50: read-out: LC50 (the source's name); in short: as §1
[3] = Antitumor activity against human UACC257 cells after 48 hrs by Sulforhodamine B assay; settings: UACC-257, 48 h; for CC50: read-out: LC50 (the source's name); in short: as §1
[4] = Antitumor activity against human HCT15 cells after 48 hrs by Sulforhodamine B assay; settings: HCT-15, 48 h; for CC50: read-out: LC50 (the source's name); in short: as §1
[5] = Antitumor activity against human SF295 cells after 48 hrs by Sulforhodamine B assay; settings: SF-295, 48 h; for CC50: read-out: LC50 (the source's name); in short: as §1
[6] = Antitumor activity against human Hs 578T cells after 48 hrs by Sulforhodamine B assay; settings: for CC50: read-out: LC50 (the source's name); in short: as §1
[7] = Antitumor activity against human COLO205 cells after 48 hrs by Sulforhodamine B assay; settings: COLO 205, 48 h; for CC50: read-out: LC50 (the source's name); in short: as §1
[8] = Antitumor activity against human SKOV3 cells after 48 hrs by Sulforhodamine B assay; settings: SK-OV-3, 48 h; for CC50: read-out: LC50 (the source's name); in short: as §1
SW-620 = assay: Antitumor activity against human SW620 cells after 48 hrs by Sulforhodamine B assay; settings: SW-620, 48 h; for CC50: read-out: LC50 (the source's name); in short: as §1
M14 = assay: Antitumor activity against human M14 cells after 48 hrs by Sulforhodamine B assay; settings: M14, 48 h; for CC50: read-out: LC50 (the source's name); in short: as §1
NCI-H226 = assay: Antitumor activity against human NCI-H226 cells after 48 hrs by Sulforhodamine B assay; settings: NCI-H226, 48 h; for CC50: read-out: LC50 (the source's name); in short: as §1
Malme-3M = assay: Antitumor activity against human MALME-3M cells after 48 hrs by Sulforhodamine B assay; settings: for CC50: read-out: LC50 (the source's name); in short: as §1
A549 = assay: Antitumor activity against human A549 cells after 48 hrs by Sulforhodamine B assay; settings: A549, 48 h; for CC50: read-out: LC50 (the source's name); in short: as §1
SNB-75 = assay: Antitumor activity against human SNB75 cells after 48 hrs by Sulforhodamine B assay; settings: SNB-75, 48 h; in short: as §1
MDA-MB-468 = assay: Antitumor activity against human MDA-MB-468 cells after 48 hrs by Sulforhodamine B assay; settings: MDA-MB-468, 48 h; in short: as §1
NCI-H522 = assay: Antitumor activity against human NCI-H522 cells after 48 hrs by Sulforhodamine B assay; settings: NCI-H522, 48 h; for CC50: read-out: LC50 (the source's name); in short: as §1
[9] = Antitumor activity against human PC3 cells after 48 hrs by Sulforhodamine B assay; settings: PC-3, 48 h; for CC50: read-out: LC50 (the source's name); in short: as §1
[10] = Antitumor activity against human SF539 cells after 48 hrs by Sulforhodamine B assay; settings: SF-539, 48 h; for CC50: read-out: LC50 (the source's name); in short: as §1
SNB-19 = assay: Antitumor activity against human SNB19 cells after 48 hrs by Sulforhodamine B assay; settings: SNB-19, 48 h; in short: as §1
SF-268 = assay: Antitumor activity against human SF268 cells after 48 hrs by Sulforhodamine B assay; settings: SF-268, 48 h; for CC50: read-out: LC50 (the source's name); in short: as §1
HOP-62 = assay: Antitumor activity against human HOP62 cells after 48 hrs by Sulforhodamine B assay; settings: HOP-62, 48 h; in short: as §1
MDA-MB-435 = assay: Antitumor activity against human MDA-MB-435 cells after 48 hrs by Sulforhodamine B assay; settings: MDA-MB-435, 48 h; for CC50: read-out: LC50 (the source's name); in short: as §1
[11] = Antitumor activity against human OVCAR3 cells after 48 hrs by Sulforhodamine B assay; settings: OVCAR-3, 48 h; for CC50: read-out: LC50 (the source's name); in short: as §1
NCI-H460 = assay: Antitumor activity against human NCI-H460 cells after 48 hrs by Sulforhodamine B assay; settings: NCI-H460, 48 h; in short: as §1
[12] = Antitumor activity against human OVCAR8 cells after 48 hrs by Sulforhodamine B assay; settings: OVCAR-8, 48 h; in short: as §1
K562 = assay: Antitumor activity against human K562 cells after 48 hrs by Sulforhodamine B assay; settings: K562, 48 h; for CC50: read-out: LC50 (the source's name); in short: as §1
CCRF-CEM = assay: Antitumor activity against human CCRF-CEM cells after 48 hrs by Sulforhodamine B assay; settings: for CC50: read-out: LC50 (the source's name); in short: as §1
[13] = Antitumor activity against human NCI-ADR-RES cells after 48 hrs by Sulforhodamine B assay; settings: for CC50: read-out: LC50 (the source's name); in short: as §1
KM12 = assay: Antitumor activity against human KM12 cells after 48 hrs by Sulforhodamine B assay; settings: KM12, 48 h; for CC50: read-out: LC50 (the source's name); in short: as §1
[14] = Antitumor activity against human HOP92 cells after 48 hrs by Sulforhodamine B assay; settings: HOP-92, 48 h; for CC50: read-out: LC50 (the source's name); in short: as §1
MCF7 = assay: Antitumor activity against human MCF7 cells after 48 hrs by Sulforhodamine B assay; settings: MCF7, 48 h; for CC50: read-out: LC50 (the source's name); in short: as §1
T47D = assay: Antitumor activity against human T47D cells after 48 hrs by Sulforhodamine B assay; settings: for CC50: read-out: LC50 (the source's name); in short: as §1
SR = assay: Antitumor activity against human SR cells after 48 hrs by Sulforhodamine B assay; settings: for CC50: read-out: LC50 (the source's name); in short: as §1
MDA-MB-231 = assay: Antitumor activity against human MDA-MB-231 cells after 48 hrs by Sulforhodamine B assay; settings: MDA-MB-231, 48 h; in short: as §1
NCI-H23 = assay: Antitumor activity against human NCI-H23 cells after 48 hrs by Sulforhodamine B assay; settings: NCI-H23, 48 h; in short: as §1
HL-60(TB) = assay: Antitumor activity against human HL-60(TB) cells after 48 hrs by Sulforhodamine B assay; settings: HL-60, 48 h; for CC50: read-out: LC50 (the source's name); in short: as §1
[15] = Antitumor activity against human HCC2998 cells after 48 hrs by Sulforhodamine B assay; settings: HCC 2998, 48 h; for CC50: read-out: LC50 (the source's name); in short: as §1
SK-MEL-5 = assay: Antitumor activity against human SK-MEL-5 cells after 48 hrs by Sulforhodamine B assay; settings: SK-MEL-5, 48 h; for CC50: read-out: LC50 (the source's name); in short: as §1
[16] = Antitumor activity against human HCT116 cells after 48 hrs by Sulforhodamine B assay; settings: HCT-116, 48 h; for CC50: read-out: LC50 (the source's name); in short: as §1

## Nc1ncnc2c1N=C(c1ccc3c(c1)OCO3)CC(c1sc(Cl)nc1Cl)N2 (stereo unspecified)
[1]
  GI50: 6.03 µM
  LC50: > 100 µM
[2]
  GI50: 3.79 µM
  CC50: 53.9 µM
[3]
  GI50: 14.6 µM
  CC50: > 100 µM
[4]
  GI50: 1.07 µM
  CC50: > 100 µM
[5]
  GI50: 2.21 µM
  CC50: 39.8 µM
[6]
  GI50: 2.35 µM
  CC50: > 100 µM
[7]
  GI50: 3.48 µM
  CC50: 45.6 µM
[8]
  GI50: 2.78 µM
  CC50: > 100 µM
SW-620
  GI50: 2.98 µM
  CC50: > 100 µM
M14
  GI50: 2.01 µM
  CC50: 44.6 µM
NCI-H226
  GI50: 17.7 µM
  CC50: > 100 µM
Malme-3M
  GI50: 14.3 µM
  CC50: 59.2 µM
A549
  GI50: 6.47 µM
  CC50: > 100 µM
SNB-75
  GI50: 1.39 µM
  LC50 (concentration killing 50% of cells): 61.4 µM
MDA-MB-468
  GI50: 1.65 µM
  LC50: > 100 µM
NCI-H522
  GI50: 2.51 µM
  CC50: 55.3 µM
[9]
  GI50: 5.15 µM
  CC50: > 100 µM
[10]
  GI50: 2.22 µM
  CC50: 33.6 µM
SNB-19
  GI50: 4.83 µM
  LC50: > 100 µM
SF-268
  GI50: 9.84 µM
  CC50: 92.2 µM
HOP-62
  GI50: 5.32 µM
  LC50 (concentration giving 50% net cell kill): 62.6 µM
MDA-MB-435
  GI50: 0.35 µM
  CC50: 48.4 µM
[11]
  GI50: 3.94 µM
  CC50: 66.8 µM
NCI-H460
  GI50: 3.99 µM
  LC50: > 100 µM
[12]
  GI50: 4.86 µM
  LC50 (concentration killing 50% of cells): > 100 µM
K562
  GI50: 0.54 µM
  CC50: > 100 µM
CCRF-CEM
  GI50: 3.02 µM
  CC50: > 100 µM
[13]
  GI50: 3.55 µM
  CC50: > 100 µM
KM12
  GI50: 3.93 µM
  CC50: 73.6 µM
[14]
  GI50: 4.25 µM
  CC50: 77.5 µM
MCF7
  GI50: 2.81 µM
  CC50: > 100 µM
T47D
  GI50: 5.36 µM
  CC50: > 100 µM
SR
  GI50: 1.9 µM
  CC50: > 100 µM
MDA-MB-231
  GI50: 5.81 µM
  LC50 (concentration killing 50% of cells): 55.7 µM
NCI-H23
  GI50: 8.87 µM
  LC50: > 100 µM
HL-60(TB)
  GI50: 36.1 µM
  CC50: > 100 µM
[15]
  GI50: 6.11 µM
  CC50: 48.8 µM
SK-MEL-5
  GI50: 3.43 µM
  CC50: 40.8 µM
[16]
  GI50: 3.42 µM
  CC50: 44.5 µM

## Cc1ccc(C2=Nc3c(N)ncnc3NC(c3sc(Cl)nc3Cl)C2)cc1 (stereo unspecified)
[1]
  GI50: 10.2 µM
  LC50: 46.8 µM
[2]
  GI50: 3.93 µM
  CC50: 40.6 µM
[3]
  GI50: 6.76 µM
  CC50: 48.6 µM
[4]
  GI50: 3.05 µM
  CC50: 50.1 µM
[5]
  GI50: 3.06 µM
  CC50: 36.4 µM
[6]
  GI50: 2.44 µM
  CC50: > 100 µM
[7]
  GI50: 4.18 µM
  CC50: 42.1 µM
[8]
  GI50: 3.6 µM
  CC50: 43 µM
SW-620
  GI50: 3.42 µM
  CC50: 40.7 µM
M14
  GI50: 2.64 µM
  CC50: 35.6 µM
NCI-H226
  GI50: 13.7 µM
  CC50: 90.3 µM
Malme-3M
  GI50: 6.33 µM
  CC50: 44 µM
A549
  GI50: 5.02 µM
  CC50: 52.5 µM
SNB-75
  GI50: 1.63 µM
  LC50 (concentration killing 50% of cells): 38.1 µM
MDA-MB-468
  GI50: 2.12 µM
  LC50: 41.6 µM
NCI-H522
  GI50: 4.05 µM
  CC50: 42.1 µM
[9]
  GI50: 5.89 µM
  CC50: 73.1 µM
[10]
  GI50: 2.69 µM
  CC50: 33.1 µM
SNB-19
  GI50: 5.51 µM
  LC50: 47.2 µM
SF-268
  GI50: 5.68 µM
  CC50: 67.3 µM
HOP-62
  GI50: 3.72 µM
  LC50 (concentration giving 50% net cell kill): 48.9 µM
MDA-MB-435
  GI50: 1.47 µM
  CC50: 39 µM
[11]
  GI50: 3.6 µM
  CC50: 43.4 µM
NCI-H460
  GI50: 4.06 µM
  LC50: 49.4 µM
[12]
  GI50: 4.8 µM
  LC50 (concentration killing 50% of cells): 80.7 µM
K562
  GI50: 1.68 µM
  CC50: > 100 µM
CCRF-CEM
  GI50: 3.21 µM
  CC50: > 100 µM
[13]
  GI50: 3.13 µM
  CC50: 58.5 µM
KM12
  GI50: 3.8 µM
  CC50: 40.4 µM
[14]
  GI50: 3.72 µM
  CC50: 45.4 µM
MCF7
  GI50: 3.56 µM
  CC50: 97.6 µM
T47D
  GI50: 3.35 µM
  CC50: > 100 µM
SR
  GI50: 2.25 µM
  CC50: 76.7 µM
MDA-MB-231
  GI50: 3.86 µM
  LC50 (concentration killing 50% of cells): 42.1 µM
NCI-H23
  GI50: 8.23 µM
  LC50: 58.7 µM
HL-60(TB)
  GI50: 2.04 µM
  CC50: > 100 µM
[15]
  GI50: 10.3 µM
  CC50: 46.8 µM
SK-MEL-5
  GI50: 3.69 µM
  CC50: 37.3 µM
[16]
  GI50: 3.7 µM
  CC50: 37.3 µM
